# Reference: ChEMBL document CHEMBL1145127 (J Med Chem, 2003)
# What was measured:
# [1] = biological target: cGMP-specific 3',5'-cyclic phosphodiesterase (Bos taurus, UniProt Q28156); assay: In vitro inhibitory activity against bovine phosphodiesterase 5
# Rattus norvegicus [2] = species: Rattus norvegicus; assay: Effective concentration against rat aortic smooth muscle cell; type: functional
# Summary of the method: (§1)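 Rat aortic smooth muscle cells cultured in DMEM with 10% fetal calf serum at 37 °C, seeded at (2-5) × 10⁴ cells/well and used confluent after 3-5 days. Cells preincubated 30 min at 37 °C in PBS with inhibitor, then stimulated with atrial natriuretic factor (0.1 µM) 10 min. Intracellular cGMP extracted with 65% ethanol. Triplicate wells, DMSO ≤0.1%. EC50 taken as concentration giving half-maximal cGMP increase.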
# [3] = biological target: cGMP-specific 3',5'-cyclic phosphodiesterase (Bos taurus) (UniProt Q28156); assay: Inhibition of bovine PDE5 (Phosphodiesterase 5); details: concentration not given here
# [4] = Oral bioavailability in rat was determined; type: ADME, organism-based; details: in vivo
# [5] = The total clearance time in plasma in rat was determined; type: ADME, organism-based
# [6] = Half life in rat; type: ADME, organism-based; details: in vivo
# Phosphodiesterase 6 = assay: Inhibition of bovine retina PDE6 (Phosphodiesterase 6); type: protein assay, Bos taurus
# [7] = biological target: cGMP-dependent 3',5'-cyclic phosphodiesterase (Homo sapiens, UniProt O00408); assay: Inhibition of Human recombinant PDE2 (Phosphodiesterase 2)
# cGMP-dependent 3',5'-cyclic phosphodiesterase, sequence (O00408 whole entry): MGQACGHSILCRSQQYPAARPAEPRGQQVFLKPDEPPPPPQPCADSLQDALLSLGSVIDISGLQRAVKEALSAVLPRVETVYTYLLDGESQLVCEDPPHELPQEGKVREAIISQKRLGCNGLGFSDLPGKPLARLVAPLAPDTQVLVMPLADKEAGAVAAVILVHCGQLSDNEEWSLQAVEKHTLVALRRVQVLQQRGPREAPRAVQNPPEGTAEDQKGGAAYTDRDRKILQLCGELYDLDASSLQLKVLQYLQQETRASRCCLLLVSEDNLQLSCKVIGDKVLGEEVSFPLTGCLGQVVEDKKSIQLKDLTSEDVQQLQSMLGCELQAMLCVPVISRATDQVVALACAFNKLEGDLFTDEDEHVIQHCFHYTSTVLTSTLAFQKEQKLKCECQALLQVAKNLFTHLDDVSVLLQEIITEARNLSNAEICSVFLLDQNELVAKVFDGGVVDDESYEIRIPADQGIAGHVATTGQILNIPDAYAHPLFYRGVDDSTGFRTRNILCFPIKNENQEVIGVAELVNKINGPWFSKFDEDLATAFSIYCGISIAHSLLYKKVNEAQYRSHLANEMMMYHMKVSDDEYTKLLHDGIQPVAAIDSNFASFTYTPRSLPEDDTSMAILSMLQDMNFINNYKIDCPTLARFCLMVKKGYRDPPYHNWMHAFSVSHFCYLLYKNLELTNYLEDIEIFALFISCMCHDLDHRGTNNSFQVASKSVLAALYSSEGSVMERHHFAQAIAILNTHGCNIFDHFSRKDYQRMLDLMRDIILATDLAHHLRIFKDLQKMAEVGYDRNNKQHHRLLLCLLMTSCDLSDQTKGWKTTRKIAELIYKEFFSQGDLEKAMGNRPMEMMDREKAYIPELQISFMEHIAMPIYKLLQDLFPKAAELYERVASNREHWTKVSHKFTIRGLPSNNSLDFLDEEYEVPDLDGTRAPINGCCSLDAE
# Phosphodiesterase 3B = Phosphodiesterase 3B (Bos taurus, UniProt E1BN64); assay: Inhibition of bovine aorta PDE3 (Phosphodiesterase 3)
# Phosphodiesterase 3B, sequence (E1BN64 whole entry): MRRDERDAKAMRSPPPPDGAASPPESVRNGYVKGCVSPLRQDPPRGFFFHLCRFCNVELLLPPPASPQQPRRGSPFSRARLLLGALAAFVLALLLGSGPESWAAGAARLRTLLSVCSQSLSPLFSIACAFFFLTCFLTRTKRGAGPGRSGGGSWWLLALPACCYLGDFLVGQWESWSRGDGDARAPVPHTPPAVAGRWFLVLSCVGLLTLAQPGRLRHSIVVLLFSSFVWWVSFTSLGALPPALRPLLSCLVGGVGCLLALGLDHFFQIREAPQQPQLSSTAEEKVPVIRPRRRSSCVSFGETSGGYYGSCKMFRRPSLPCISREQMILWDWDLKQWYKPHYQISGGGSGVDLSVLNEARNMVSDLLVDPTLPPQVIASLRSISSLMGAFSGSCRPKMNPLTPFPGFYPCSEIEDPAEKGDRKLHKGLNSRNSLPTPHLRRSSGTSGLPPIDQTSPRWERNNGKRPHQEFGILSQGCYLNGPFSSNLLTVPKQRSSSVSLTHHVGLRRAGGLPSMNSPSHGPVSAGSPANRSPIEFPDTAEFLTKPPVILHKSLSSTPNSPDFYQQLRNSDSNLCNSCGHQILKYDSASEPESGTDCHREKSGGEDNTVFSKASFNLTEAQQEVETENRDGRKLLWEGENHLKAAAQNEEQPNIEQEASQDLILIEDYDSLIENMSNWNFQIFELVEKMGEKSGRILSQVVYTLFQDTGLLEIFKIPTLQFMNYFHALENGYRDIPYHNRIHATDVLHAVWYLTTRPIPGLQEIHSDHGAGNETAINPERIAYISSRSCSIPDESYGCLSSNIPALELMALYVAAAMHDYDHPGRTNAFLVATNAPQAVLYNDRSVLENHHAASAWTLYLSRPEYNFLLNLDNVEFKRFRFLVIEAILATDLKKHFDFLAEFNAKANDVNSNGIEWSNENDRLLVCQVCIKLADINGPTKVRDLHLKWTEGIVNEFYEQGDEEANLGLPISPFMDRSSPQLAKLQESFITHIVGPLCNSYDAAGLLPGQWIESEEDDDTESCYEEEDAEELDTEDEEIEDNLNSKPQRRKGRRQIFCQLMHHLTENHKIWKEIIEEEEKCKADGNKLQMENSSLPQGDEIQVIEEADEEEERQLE
# Phosphodiesterase 1 = Phosphodiesterase 1 (Bos taurus, UniProt Q01061+P14100); assay: Inhibition of bovine aorta PDE1 (Phosphodiesterase 1); type: protein assay
# Rattus norvegicus [8] = species: Rattus norvegicus; assay: Increased intracellular cGMP concentration in rat aortic smooth cells (RSMC) using atrial natriuretic factor; type: functional, cell-based; details: Aorta; summary of the method: as §1
Compound,IC50 [1] [nM],EC50 (Rattus norvegicus [2]; Rattus norvegicus) [nM],other results
COc1ccc([C@@H]2c3[nH]c4ccccc4c3C[C@@H]3C(=O)N(C)CC(=O)N23)cc1,41,200,
O=C1NCC(=O)N2[C@H](c3ccc4c(c3)OCO4)c3[nH]c4ccccc4c3C[C@H]12 (stereo in doubt; 16) [NORTADALAFIL],11,300,
CCCCN1CC(=O)N2C(c3ccc(C#N)cc3)c3[nH]c4ccccc4c3C[C@@H]2C1=O (some centres not stated),758,,
CCCCN1CC(=O)N2C(c3ccc(OC)cc3)c3[nH]c4ccccc4c3C[C@@H]2C1=O (some centres not stated),70,> 10000,
CCCCN1CC(=O)N2C(c3ccc(OC)c(OC)c3)c3[nH]c4ccccc4c3C[C@@H]2C1=O (some centres not stated),,,inhibition [3]: 62%
COc1ccc(C2c3[nH]c4ccccc4c3C[C@@H]3C(=O)N(Cc4ccccc4)C(=O)N23)cc1 (some centres not stated),18,> 10000,
CN1CC(=O)N2[C@H](c3ccc4c(c3)OCO4)c3[nH]c4ccccc4c3C[C@@H]2C1=O (stereo in doubt; 12a),,,bioavailability [4]: 63%; clearance [5]: 5.1 mL/min/kg; half-life [6]: 2.4 h; IC50 (Phosphodiesterase 6): 5100 nM; IC50 [7]: > 10000 nM; IC50 (Phosphodiesterase 3B): > 10000 nM; IC50 (Phosphodiesterase 1): > 10000 nM; EC50 (Rattus norvegicus [2]): 150 nM
COc1ccc([C@@H]2c3[nH]c4ccccc4c3C[C@@H]3C(=O)N(CC4CC4)CC(=O)N23)cc1,6,500,
O=C1[C@H]2Cc3c([nH]c4ccccc34)[C@@H](c3ccc4c(c3)OCO4)N2C(=O)CN1C1CCCCC1,5,300,
CCCc1nn(C)c2c(=O)[nH]c(-c3cc(S(=O)(=O)N4CCN(C)CC4)ccc3OCC)nc12,,,IC50 (Phosphodiesterase 3B): 9200 nM
COc1ccc([C@@H]2c3[nH]c4ccccc4c3C[C@@H]3C(=O)N(C4CCCC4)CC(=O)N23)cc1,17,200,
CCCCN1C(=O)[C@H]2Cc3c([nH]c4ccccc34)C(c3ccc(OC)cc3)N2C1=O (some centres not stated),,,EC50 (Rattus norvegicus [8]): 700 nM
CN1CC(=O)N2[C@H](c3ccc4c(c3)OCO4)c3[nH]c4ccccc4c3C[C@@H]2C1=O (stereo in doubt),,,EC50 (Rattus norvegicus [2]): 500 nM
CCN1CC(=O)N2[C@H](c3ccc(OC)cc3)c3[nH]c4ccccc4c3C[C@@H]2C1=O,,500,
CCCCN1CC(=O)N2[C@H](c3ccc(OC)cc3)c3[nH]c4ccccc4c3C[C@@H]2C1=O,5,1500,
CN1C[C@H]2Cc3c([nH]c4ccccc34)[C@@H](c3ccc4c(c3)OCO4)N2C1=O,60,> 10000,
Cc1ccc([C@@H]2c3[nH]c4ccccc4c3C[C@@H]3C(=O)N(CC4CC4)CC(=O)N23)cc1,23,600,
O=C1[C@H]2Cc3c([nH]c4ccccc34)C(c3ccc4c(c3)OCO4)N2C(=O)N1Cc1ccccc1 (some centres not stated),6,3000,
O=C1NCC(=O)N2[C@H](c3ccc4c(c3)OCO4)c3[nH]c4ccccc4c3C[C@H]12 (stereo in doubt) [NORTADALAFIL],12,,EC50 (Rattus norvegicus [2]): 600 nM
COc1ccc([C@H]2c3[nH]c4ccccc4c3C[C@@H]3C(=O)N(Cc4ccccc4)CN23)cc1,60,> 10000,
CCCCN1C[C@H]2Cc3c([nH]c4ccccc34)[C@@H](c3ccc(OC)cc3)N2C1,> 10000,,
COc1ccc(C2c3[nH]c4ccccc4c3C[C@@H]3C(=O)N(C)C(=O)N23)cc1 (some centres not stated),10,1000,
CCCCN1C(=O)C2Cc3c([nH]c4ccccc34)C(c3ccc(OC)cc3)N2C1=O (configuration not stated),,1000,
CCCCN1CC(=O)N2C(c3ccccc3)c3[nH]c4ccccc4c3C[C@@H]2C1=O (some centres not stated),91,> 10000,

# Continued, in another order:
IC50 [1] [nM],EC50 (Rattus norvegicus [2]; Rattus norvegicus) [nM],Compound,other results
6,,CC(C)N1CC(=O)N2[C@H](c3ccc4c(c3)OCO4)c3[nH]c4ccccc4c3C[C@@H]2C1=O (stereo in doubt),EC50 (Rattus norvegicus [2]): 500 nM
26,350,CCCCN1CC(=O)N2C(c3ccc(C)cc3)c3[nH]c4ccccc4c3C[C@@H]2C1=O (some centres not stated),
3,800,O=C1[C@H]2Cc3c([nH]c4ccccc34)[C@@H](c3ccc4c(c3)OCO4)N2C(=O)CN1Cc1ccccc1,
3,1000,CCCCN1CC(=O)N2[C@H](c3ccc4c(c3)OCO4)c3[nH]c4ccccc4c3C[C@@H]2C1=O (stereo in doubt; 13),
5,,CCCCN1CC(=O)N2[C@H](c3ccc4c(c3)OCO4)c3[nH]c4ccccc4c3C[C@@H]2C1=O (stereo in doubt),EC50 (Rattus norvegicus [2]): 600 nM
138,3500,"CCCCN1CC(=O)N2C(c3ccc4c(c3)OCO4)c3[nH]c4ccccc4c3C[C@@H]2C1=O (single isomer, unassigned)",
15,> 10000,CCCCN1CC(=O)N2C(c3ccc(Cl)cc3)c3[nH]c4ccccc4c3C[C@@H]2C1=O (some centres not stated),
8,,CC(C)N1CC(=O)N2[C@H](c3ccc4c(c3)OCO4)c3[nH]c4ccccc4c3C[C@@H]2C1=O (stereo in doubt; 14),EC50 (Rattus norvegicus [2]): 150 nM
